Source: ChEMBL document CHEMBL1629579, “Correlating echinocandin MIC and kinetic inhibition of fks1 mutant glucan synthases for Candida albicans: implications for interpretive breakpoints” (Antimicrob Agents Chemother, 2009)
≈ marks a conversion by molar mass, not a printed value. Numbered stars: 1 amine (or outer) side, 2 acyl side, 3 side chain; on linkers, the order of the positions; unused ones are H or OH. Bridge positions count the residues as written; N and C are the ends. Square brackets hold non-standard residues; d marks the D form. Peptide text beside a SMILES is read from it. * marks the point of attachment. hTyr(3S-OH,4S-OH,3'-OSO3H) = N[C@H](C(=O)O)[C@H](O)[C@@H](O)c1ccc(O)c(OS(=O)(=O)O)c1; Orn(4R-OH,5R-OH) = O=C([C@H](C[C@@H](O)[C@@H](O)N[*:3])N[*:1])[*:2]; Pro(3S-OH,4S-Me) = C[C@H]1CN[C@H](C(=O)O)[C@H]1O; X1 = CCCCCOc1ccc(-c2cc(-c3ccc(C(=O)*)cc3)no2)cc1; Gln(3R-OH) = NC(=O)C[C@@H](O)[C@H](N)C(=O)O; Hyp = O=C(O)[C@@H]1C[C@@H](O)CN1

Key:
Candida albicans [1] = assay: Antimicrobial activity against Candida albicans SC5314 by M27-A3 method; format: functional
Summary of the method: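 Broth microdilution per CLSI M27-A3 in RPMI 1640, with and without 50% human serum, in triplicate. C. krusei ATCC 6258 and C. parapsilosis ATCC 22019 served as quality-control strains. MIC reported as arithmetic mean of three repetitions on separate days.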

Candida albicans [2] = assay: Antimicrobial activity against Candida albicans 36082 by M27-A3 method in presence of 50% human serum; format: functional
Summary of the method: (§1)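 Broth microdilution per CLSI M27-A3 in RPMI 1640, done in triplicate on three separate days. Each strain was tested with and without 50% human serum. C. krusei ATCC 6258 and C. parapsilosis ATCC 22019 served as QC strains. Arithmetic means are reported, and geometric means were used for comparison.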

Candida albicans [3] = assay: Antimicrobial activity against Candida albicans 3107 by M27-A3 method; format: functional; summary of the method: as §1
Candida albicans [4] = assay: Antimicrobial activity against Candida albicans 119 harboring FKS1 T1921C mutant gene and FKS1 hotspot1 F641L mutant gene by M27-A3 method in presence of 50% human serum; format: functional; summary of the method: as §1
Candida albicans [5] = assay: Antimicrobial activity against Candida albicans 177 harboring FKS1 T1922C mutant gene and FKS1 hotspot1 F641S mutant gene by M27-A3 method; format: functional; summary of the method: as §1
Candida albicans [6] = assay: Antimicrobial activity against Candida albicans 177 harboring FKS1 T1922C mutant gene and FKS1 hotspot1 F641S mutant gene by M27-A3 method in presence of 50% human serum; format: functional; summary of the method: as §1
Candida albicans [7] = assay: Antimicrobial activity against Candida albicans 2762 harboring FKS1 T1922C mutant gene and FKS1 hotspot1 F641S mutant gene by M27-A3 method in presence of 50% human serum; format: functional; summary of the method: as §1
Candida albicans [8] = assay: Antimicrobial activity against Candida albicans 5415 harboring FKS1 T1933C mutant gene and FKS1 hotspot1 S645P mutant gene by M27-A3 method; format: functional; summary of the method: as §1
Candida albicans [9] = assay: Antimicrobial activity against Candida albicans 5415 harboring FKS1 T1933C mutant gene and FKS1 hotspot1 S645P mutant gene by M27-A3 method in presence of 50% human serum; format: functional; summary of the method: as §1
Candida albicans [10] = assay: Antimicrobial activity against Candida albicans 89 harboring FKS1 C1934A mutant gene and FKS1 hotspot1 S645Y mutant gene by M27-A3 method; format: functional; summary of the method: as §1
Candida albicans [11] = assay: Antimicrobial activity against Candida albicans 85 harboring FKS1 C1934T mutant gene and FKS1 hotspot1 S645F mutant gene by M27-A3 method; format: functional; summary of the method: as §1
Candida albicans [12] = assay: Antimicrobial activity against Candida albicans 85 harboring FKS1 C1934T mutant gene and FKS1 hotspot1 S645F mutant gene by M27-A3 method in presence of 50% human serum; format: functional; summary of the method: as §1
Candida albicans [13] = assay: Antimicrobial activity against Candida albicans 122 harboring FKS1 C1946A mutant gene and FKS1 hotspot1 P649H mutant gene by M27-A3 method; format: functional; summary of the method: as §1
Candida albicans [14] = assay: Antimicrobial activity against Candida albicans 90 harboring FKS1 G4082R mutant gene and FKS1 hotspot2 R1361R/H mutant gene by M27-A3 method; format: functional; summary of the method: as §1
Candida albicans [15] = assay: Antimicrobial activity against Candida albicans 90 harboring FKS1 G4082R mutant gene and FKS1 hotspot2 R1361R/H mutant gene by M27-A3 method in presence of 50% human serum; format: functional; summary of the method: as §1
Candida albicans [16] = assay: Antimicrobial activity against Candida albicans A15-10 harboring FKS1 T1933C mutant gene and FKS1 hotspot1 S645P mutant gene by M27-A3 method; format: functional; summary of the method: as §1
[17] = Inhibition of Candida albicans 3107 1,3-beta-D-glucan synthase subunit FKS1p
Summary of the method: (§2)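 Enzyme is product-entrapped 1,3-β-D-glucan synthase, enriched from membranes of each strain grown at 37°C with shaking in YPD broth to early stationary phase. Filtration polymerization assay uses [3H]UDPG, started by adding enzyme and run 60 min at 25°C. Echinocandins are added as serial dilutions, with 1% DMSO controls for anidulafungin. IC50 is from a variable-slope sigmoidal fit; values are triplicate arithmetic means.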

[18] = Inhibition of Candida albicans 3795 1,3-beta-D-glucan synthase subunit FKS1p; summary of the method: as §2
[19] = Inhibition of Candida albicans 2762 1,3-beta-D-glucan synthase subunit FKS1p T1922C mutant; summary of the method: as §2
[20] = Inhibition of Candida albicans 85 1,3-beta-D-glucan synthase subunit FKS1p C1934T mutant; summary of the method: as §2
[21] = Inhibition of Candida albicans 149 1,3-beta-D-glucan synthase subunit FKS1p G1942T mutant; summary of the method: as §2
[22] = Inhibition of Candida albicans 122 1,3-beta-D-glucan synthase subunit FKS1p C1946A mutant; summary of the method: as §2
[23] = Inhibition of Candida albicans 194 1,3-beta-D-glucan synthase subunit FKS1p C1934T/G4082R mutant; summary of the method: as §2
[24] = Inhibition of Candida albicans A15 1,3-beta-D-glucan synthase subunit FKS1p T1933Y mutant; summary of the method: as §2
[25] = Inhibition of Candida albicans A15-10 1,3-beta-D-glucan synthase subunit FKS1p T1933C mutant; summary of the method: as §2
Candida albicans SC5314 = assay: Activity at Candida albicans SC5314 1,3-beta-D-glucan synthase subunit FKS1p
Summary of the method: (§3)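 Glucan synthase from cells grown at 37°C with vigorous shaking to early stationary phase in YPD. Membrane enzyme enriched by product entrapment. Serial echinocandin dilutions; ANF controls held 1% DMSO. Reaction started by adding enzyme, run 60 min at 25°C in a filtration polymerization assay, stopped on ice. IC50 from a variable-slope sigmoidal fit; means of three repetitions on separate days.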

Candida albicans [26] = assay: Activity at Candida albicans 3795 1,3-beta-D-glucan synthase subunit FKS1p; summary of the method: as §3
Candida albicans [27] = assay: Activity at Candida albicans 2762 1,3-beta-D-glucan synthase subunit FKS1p T1922C mutant
Summary of the method: (§4)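 Product-entrapped 1,3-β-D-glucan synthase from cells grown in YPD at 37°C to early stationary phase. Wells held 50 mM HEPES pH 7.5, 10% glycerol, 1.5 mg/ml BSA, 25 mM KF, 1 mM EDTA, 25 μM GTP-γ-S, 1 μg enzyme and [3H]UDPG (0.015–2 mM). Reactions ran 60 min at 25°C. Vmax and Km came from Lineweaver-Burke plots, in triplicate.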

Candida albicans [28] = assay: Activity at Candida albicans 205 1,3-beta-D-glucan synthase subunit FKS1p T1933C mutant; summary of the method: as §4
Candida albicans [29] = assay: Activity at Candida albicans 89 1,3-beta-D-glucan synthase subunit FKS1p C1934A mutant; summary of the method: as §4
Candida albicans [30] = assay: Activity at Candida albicans 121 1,3-beta-D-glucan synthase subunit FKS1p G4082A mutant; summary of the method: as §4
Candida albicans [31] = assay: Activity at Candida albicans 90 1,3-beta-D-glucan synthase subunit FKS1p G4082R mutant; summary of the method: as §4

CCCCCOc1ccc(-c2cc(-c3ccc(C(=O)N[C@H]4C[C@@H](O)[C@@H](O)NC(=O)[C@@H]5[C@@H](O)[C@@H](C)CN5C(=O)[C@H]([C@H](O)CC(N)=O)NC(=O)[C@H]([C@H](O)[C@@H](O)c5ccc(O)c(OS(=O)(=O)O)c5)NC(=O)[C@@H]5C[C@@H](O)CN5C(=O)[C@H]([C@@H](C)O)NC4=O)cc3)no2)cc1 [MICAFUNGIN] (X1-[Orn(4R-OH,5R-OH)]T[Hyp][hTyr(3S-OH,4S-OH,3'-OSO3H)][Gln(3R-OH)][Pro(3S-OH,4S-Me)]; lactam 1-C)
MIC (Candida albicans [1]): 0.05 µg/mL (≈ 0.0394 µM) | MIC (Candida albicans [2]): 1 µg/mL | MIC (Candida albicans [3]): 0.03 µg/mL (≈ 0.0236 µM) | MIC (Candida albicans [4]): 8 µg/mL | MIC (Candida albicans [5]): 1 µg/mL (≈ 0.787 µM) | MIC (Candida albicans [6]): 16 µg/mL | MIC (Candida albicans [7]): 16 µg/mL | MIC (Candida albicans [8]): 4 µg/mL (≈ 3.15 µM) | MIC (Candida albicans [9]): 8 µg/mL | MIC (Candida albicans [10]): 4 µg/mL (≈ 3.15 µM) | MIC (Candida albicans [11]): 2.67 µg/mL (≈ 2.1 µM) | MIC (Candida albicans [12]): 8 µg/mL | MIC (Candida albicans [13]): 0.83 µg/mL (≈ 0.653 µM) | MIC (Candida albicans [14]): 0.5 µg/mL (≈ 0.394 µM) | MIC (Candida albicans [15]): 4 µg/mL | MIC (Candida albicans [16]): 4 µg/mL (≈ 3.15 µM) | IC50 [17]: 0.01472 µg/mL (≈ 0.0116 µM) | Ki [17]: 0.04187 µg/mL (≈ 0.033 µM) | IC50 [18]: 0.03889 µg/mL (≈ 0.0306 µM) | Ki [18]: 0.05864 µg/mL (≈ 0.0462 µM) | IC50 [19]: 1.693 µg/mL (≈ 1.33 µM) | Ki [19]: 1.44788 µg/mL (≈ 1.14 µM) | IC50 [20]: 0.4498 µg/mL (≈ 0.354 µM) | Ki [20]: 1.28919 µg/mL (≈ 1.01 µM) | IC50 [21]: 0.3755 µg/mL (≈ 0.296 µM) | Ki [21]: 0.48923 µg/mL (≈ 0.385 µM) | IC50 [22]: 0.9246 µg/mL (≈ 0.728 µM) | Ki [22]: 2.58853 µg/mL (≈ 2.04 µM) | IC50 [23]: 1.765 µg/mL (≈ 1.39 µM) | Ki [23]: 0.49383 µg/mL (≈ 0.389 µM) | IC50 [24]: 0.1773 µg/mL (≈ 0.14 µM) | IC50 [25]: 1.194 µg/mL (≈ 0.94 µM) | Ki [25]: 2.2495 µg/mL (≈ 1.77 µM) | Km (Candida albicans SC5314): 125 µM | Vmax (Candida albicans SC5314): 6.72 nmol/min | Km (Candida albicans [26]): 88 µM | Vmax (Candida albicans [26]): 6.63 nmol/min | Km (Candida albicans [27]): 108 µM | Vmax (Candida albicans [27]): 3.57 nmol/min | Km (Candida albicans [28]): 116 µM | Vmax (Candida albicans [28]): 5.54 nmol/min | Km (Candida albicans [29]): 61 µM | Vmax (Candida albicans [29]): 2.51 nmol/min | Km (Candida albicans [30]): 129 µM | Vmax (Candida albicans [30]): 4.41 nmol/min | Km (Candida albicans [31]): 31 µM | Vmax (Candida albicans [31]): 2.36 nmol/min
